From ChEMBL document CHEMBL1126270, “Synthesis of 3-[(2,3-dihydro-1,1,3-trioxo-1,2-benzisothiazol-2-yl)alkyl] 1,4-dihydropyridine-3,5-dicarboxylate derivatives as calcium channel modulators” (J Med Chem, 1992)

Assays:
Oryctolagus cuniculus [1] = organism: Oryctolagus cuniculus; experiment: Blockade of calcium-evoked contractions evaluated in depolarized rabbit aortic strips; assay type: functional; settings: Aorta
Procedure, shortened: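 Male New Zealand rabbit thoracic aorta, helicoidal strips, 2.5 g preload, Krebs–bicarbonate, 37 °C, 95% O2/5% CO2, pH 7.4. After 1 h equilibration, depolarized with 35 mM K+; 1.5 mM Ca2+ added 10 min later, repeated until reproducible. Compound at increasing concentrations from 20 min before and during Ca2+ addition; responses normalized to initial tension; IC50 by Finney method.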

Oryctolagus cuniculus [2] = organism: Oryctolagus cuniculus; experiment: Relative potency evaluated (relative potency = IC50 of compound / IC50 of nifedipine) in rabbit; assay type: functional
[3] = target: T1, Voltage-dependent L-type calcium channel subunit alpha-1C (Oryctolagus cuniculus, UniProt P15381); experiment: Blockade of calcium-evoked contractions in depolarized aortic strips; assay type: functional, tissue-based, Aorta
Oryctolagus cuniculus [4] = organism: Oryctolagus cuniculus; experiment: Relative potency was evaluated. (relative potency = IC50 of compound / IC50 of nifedipine); assay type: functional
Oryctolagus cuniculus [5] = organism: Oryctolagus cuniculus; experiment: Inhibition of electrically stimulated rabbit left atria contraction.; assay type: functional
Procedure, shortened: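 Rabbit left atria electrically driven (1 Hz, 10 ms, twice threshold voltage), equilibrated 1–1.5 h. Compounds added cumulatively (10^-10–10^-6 M), diluted from DMSO stocks into Krebs–Henseleit, final DMSO <0.1%. Isometric force recorded; IC50 from contractile force relative to initial control values, with 95% confidence limits.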

[6] = target: T1, Voltage-dependent L-type calcium channel subunit alpha-1C; experiment: Selectivity index was measured as the IC50 needed to depress the heart beat divided by IC50 needed to block [Ca2+] contractions in rabbit aortic strips; assay type: functional, tissue-based, Aorta
Oryctolagus cuniculus [7] = organism: Oryctolagus cuniculus; experiment: Recovery of the initial contraction of rabbit aortic strips, blocked at 10e-7 M concentration.; settings: Aorta

T1 sequence (P15381 whole entry): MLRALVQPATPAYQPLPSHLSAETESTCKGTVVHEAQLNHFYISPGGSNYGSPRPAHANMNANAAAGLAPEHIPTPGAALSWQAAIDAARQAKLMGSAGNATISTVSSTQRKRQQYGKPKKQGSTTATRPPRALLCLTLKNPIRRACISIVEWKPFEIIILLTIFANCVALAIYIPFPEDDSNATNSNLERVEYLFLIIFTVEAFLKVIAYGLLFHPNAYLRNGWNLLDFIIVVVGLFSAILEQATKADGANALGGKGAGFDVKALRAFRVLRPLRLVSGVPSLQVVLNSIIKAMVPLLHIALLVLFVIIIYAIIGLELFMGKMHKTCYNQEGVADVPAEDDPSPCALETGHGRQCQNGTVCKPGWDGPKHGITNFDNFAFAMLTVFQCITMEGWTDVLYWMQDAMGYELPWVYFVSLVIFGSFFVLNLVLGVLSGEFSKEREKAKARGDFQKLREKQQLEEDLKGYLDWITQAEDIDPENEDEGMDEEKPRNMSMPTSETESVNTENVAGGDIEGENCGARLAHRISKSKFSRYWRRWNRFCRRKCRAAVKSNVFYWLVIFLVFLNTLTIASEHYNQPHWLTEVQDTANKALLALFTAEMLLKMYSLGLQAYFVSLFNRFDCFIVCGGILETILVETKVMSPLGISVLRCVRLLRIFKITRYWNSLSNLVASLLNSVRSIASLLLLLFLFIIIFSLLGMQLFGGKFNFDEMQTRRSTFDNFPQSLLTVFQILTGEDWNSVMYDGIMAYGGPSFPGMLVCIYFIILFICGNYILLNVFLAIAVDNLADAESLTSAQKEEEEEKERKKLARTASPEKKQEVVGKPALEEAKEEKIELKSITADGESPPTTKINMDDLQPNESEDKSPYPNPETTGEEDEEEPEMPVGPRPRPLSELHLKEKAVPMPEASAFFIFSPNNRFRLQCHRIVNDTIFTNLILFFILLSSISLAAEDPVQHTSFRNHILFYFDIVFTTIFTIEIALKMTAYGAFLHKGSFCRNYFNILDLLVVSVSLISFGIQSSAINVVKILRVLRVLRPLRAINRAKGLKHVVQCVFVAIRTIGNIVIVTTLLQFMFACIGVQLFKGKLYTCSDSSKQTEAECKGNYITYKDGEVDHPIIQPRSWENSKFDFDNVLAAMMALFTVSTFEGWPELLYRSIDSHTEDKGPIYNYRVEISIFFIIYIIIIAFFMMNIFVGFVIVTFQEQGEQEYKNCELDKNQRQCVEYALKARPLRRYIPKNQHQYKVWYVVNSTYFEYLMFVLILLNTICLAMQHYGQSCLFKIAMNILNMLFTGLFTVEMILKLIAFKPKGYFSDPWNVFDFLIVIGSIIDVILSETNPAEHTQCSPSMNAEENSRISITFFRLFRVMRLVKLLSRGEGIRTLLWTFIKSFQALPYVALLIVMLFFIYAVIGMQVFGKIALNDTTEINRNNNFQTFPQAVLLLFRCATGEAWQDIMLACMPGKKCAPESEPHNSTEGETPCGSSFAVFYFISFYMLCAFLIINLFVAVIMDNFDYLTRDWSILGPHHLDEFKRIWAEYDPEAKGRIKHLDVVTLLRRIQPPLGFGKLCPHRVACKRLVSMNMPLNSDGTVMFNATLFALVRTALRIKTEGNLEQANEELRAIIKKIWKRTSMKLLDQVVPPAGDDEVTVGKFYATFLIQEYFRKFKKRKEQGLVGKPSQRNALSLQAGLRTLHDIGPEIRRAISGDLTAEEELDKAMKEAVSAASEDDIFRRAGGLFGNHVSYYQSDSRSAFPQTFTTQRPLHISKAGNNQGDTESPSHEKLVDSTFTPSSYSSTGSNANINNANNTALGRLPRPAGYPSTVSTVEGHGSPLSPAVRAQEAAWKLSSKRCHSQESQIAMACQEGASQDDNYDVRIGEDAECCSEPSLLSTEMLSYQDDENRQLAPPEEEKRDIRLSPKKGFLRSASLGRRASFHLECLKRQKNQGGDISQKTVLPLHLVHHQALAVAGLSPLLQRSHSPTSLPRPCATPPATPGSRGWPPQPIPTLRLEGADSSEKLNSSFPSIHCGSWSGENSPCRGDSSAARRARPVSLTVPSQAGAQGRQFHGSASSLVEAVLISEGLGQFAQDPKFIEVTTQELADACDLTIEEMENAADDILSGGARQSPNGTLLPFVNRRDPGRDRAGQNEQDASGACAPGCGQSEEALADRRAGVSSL

SMILES	IC50 (Oryctolagus cuniculus [1]) [nM]	Relative potency (Oryctolagus cuniculus [2])	IC50 [3] [nM]	Relative potency (Oryctolagus cuniculus [4])	IC50 (Oryctolagus cuniculus [5]) [nM]	Selectivity index [6]	Recovery (Oryctolagus cuniculus [7]) [%]
CO/C(O)=C1\C(C)=NC(C)=C(C(=O)OCCCN2C(=O)c3ccccc3S2(=O)=O)C1c1cccc([N+](=O)[O-])c1 (stereo not given)	2.6	1.1	–	–	–	–	–
COCCO/C(O)=C1\C(C)=NC(C)=C(C(=O)OCCN2C(=O)c3ccccc3S2(=O)=O)C1c1cccc([N+](=O)[O-])c1 (stereo not given)	28.8	0.1	–	–	–	–	–
CC1=NC(C)=C(C(=O)OCN2C(=O)c3ccccc3S2(=O)=O)C(c2ccccc2[N+](=O)[O-])/C1=C(\O)OCC1CCCCO1 (stereo not given)	–	–	25.1	0.1	–	–	–
CC1=NC(C)=C(C(=O)OCCCN2C(=O)c3ccccc3S2(=O)=O)C(c2cccc([N+](=O)[O-])c2)/C1=C(\O)OCC1CCCO1 (stereo not given)	10.5	0.3	–	–	–	–	–
CO/C(O)=C1\C(C)=NC(C)=C(C(=O)OCCCN2C(=O)c3ccccc3S2(=O)=O)C1c1ccccc1[N+](=O)[O-] (stereo not given)	1.5	1.9	–	–	120	80	18.8
CO/C(O)=C1\C(C)=NC(C)=C(C(=O)OCCN2C(=O)c3ccccc3S2(=O)=O)C1c1cccc(Cl)c1Cl (stereo not given)	17.3	0.2	–	–	–	–	–
CCO/C(O)=C1\C(C)=NC(C)=C(C(=O)OCCCN2C(=O)c3ccccc3S2(=O)=O)C1c1ccccc1C(F)(F)F (stereo not given)	0.8	3.6	–	–	124	163	1.2
CC1=NC(C)=C(C(=O)OCN2C(=O)c3ccccc3S2(=O)=O)C(c2ccccc2Cl)/C1=C(\O)OCC1CCCO1 (stereo not given)	–	–	10.1	0.3	–	–	–
CC1=NC(C)=C(C(=O)OCCCN2C(=O)c3ccccc3S2(=O)=O)C(c2cccc(Cl)c2Cl)/C1=C(\O)OCC1CCCCO1 (stereo not given)	4	0.7	–	–	–	–	–
CCO/C(O)=C1\C(C)=NC(C)=C(C(=O)OCN2C(=O)c3ccccc3S2(=O)=O)C1c1cccc([N+](=O)[O-])c1 (stereo not given)	–	–	3.3	0.1	–	–	–
CC1=NC(C)=C(C(=O)OCCN2C(=O)c3ccccc3S2(=O)=O)C(c2ccccc2Cl)/C1=C(\O)OC(C)(C)C (stereo not given)	4.5	0.6	–	–	–	–	–
CCO/C(O)=C1\C(C)=NC(C)=C(C(=O)OCCCN2C(=O)c3ccccc3S2(=O)=O)C1c1ccccc1[N+](=O)[O-] (stereo not given)	2.6	1.1	–	–	–	–	–
CCO/C(O)=C1\C(C)=NC(C)=C(C(=O)OCCCN2C(=O)c3ccccc3S2(=O)=O)C1c1cccc([N+](=O)[O-])c1 (stereo not given)	1.9	1.5	–	–	–	–	–
CC1=NC(C)=C(C(=O)OCCCN2C(=O)c3ccccc3S2(=O)=O)C(c2cccc(Cl)c2Cl)/C1=C(\O)OC(C)(C)C (stereo not given)	3.1	0.2	–	–	–	–	–
CC1=NC(C)=C(C(=O)OCCN2C(=O)c3ccccc3S2(=O)=O)C(c2ccccc2C(F)(F)F)/C1=C(\O)OCC1CCCO1 (stereo not given)	2.5	1.2	–	–	–	–	–
COCCO/C(O)=C1\C(C)=NC(C)=C(C(=O)OCCN2C(=O)c3ccccc3S2(=O)=O)C1c1cccc(Cl)c1Cl (stereo not given)	7	0.4	–	–	–	–	–
CC1=NC(C)=C(C(=O)OCCCN2C(=O)c3ccccc3S2(=O)=O)C(c2ccccc2Cl)/C1=C(\O)OC(C)C (stereo not given)	1.3	2.2	–	–	48	37	–
CC1=NC(C)=C(C(=O)OCCCN2C(=O)c3ccccc3S2(=O)=O)C(c2cccc([N+](=O)[O-])c2)/C1=C(\O)OC(C)C (stereo not given)	1	2.9	–	–	210	205	1.6
COCCO/C(O)=C1\C(C)=NC(C)=C(C(=O)OCCCN2C(=O)c3ccccc3S2(=O)=O)C1c1ccccc1Cl (stereo not given)	2.9	1	–	–	–	–	–
CCO/C(O)=C1\C(C)=NC(C)=C(C(=O)OCCN2C(=O)c3ccccc3S2(=O)=O)C1c1cccc([N+](=O)[O-])c1 (stereo not given)	2.6	1.1	–	–	–	–	–
CC1=NC(C)=C(C(=O)OCCCN2C(=O)c3ccccc3S2(=O)=O)C(c2ccccc2[N+](=O)[O-])/C1=C(\O)OCC1CCCCO1 (stereo not given)	11.5	0.3	–	–	–	–	–

SMILES	IC50 (Oryctolagus cuniculus [1]) [nM]	Relative potency (Oryctolagus cuniculus [2])	IC50 [3] [nM]	Relative potency (Oryctolagus cuniculus [4])	IC50 (Oryctolagus cuniculus [5]) [nM]	Selectivity index [6]	Recovery (Oryctolagus cuniculus [7]) [%]
CC1=NC(C)=C(C(=O)OCCN2C(=O)c3ccccc3S2(=O)=O)C(c2cccc(Cl)c2Cl)/C1=C(\O)OCC1CCCO1 (stereo not given)	2.1	1.4	–	–	–	–	–
CC1=NC(C)=C(C(=O)OCCN2C(=O)c3ccccc3S2(=O)=O)C(c2ccccc2C(F)(F)F)/C1=C(\O)OCC1CCCCO1 (stereo not given)	25.5	0.1	–	–	–	–	–
CO/C(O)=C1\C(C)=NC(C)=C(C(=O)OCCN2C(=O)c3ccccc3S2(=O)=O)C1c1cccc([N+](=O)[O-])c1 (stereo not given)	39.8	0.1	–	–	–	–	–
COCCO/C(O)=C1\C(C)=NC(C)=C(C(=O)OCCN2C(=O)c3ccccc3S2(=O)=O)C1c1ccccc1Cl (stereo not given)	22.9	0.1	–	–	–	–	0.5
COCCO/C(O)=C1\C(C)=NC(C)=C(C(=O)OCCCN2C(=O)c3ccccc3S2(=O)=O)C1c1ccccc1[N+](=O)[O-] (stereo not given)	2.7	1.1	–	–	–	–	–
CCO/C(O)=C1\C(C)=NC(C)=C(C(=O)OCCN2C(=O)c3ccccc3S2(=O)=O)C1c1cccc(Cl)c1Cl (stereo not given)	4	0.7	–	–	–	–	–
CCO/C(O)=C1\C(C)=NC(C)=C(C(=O)OCCCN2C(=O)c3ccccc3S2(=O)=O)C1c1ccccc1Cl (stereo not given)	3.9	0.7	–	–	–	–	–
CO/C(O)=C1\C(C)=NC(C)=C(C(=O)OCCCN2C(=O)c3ccccc3S2(=O)=O)C1c1ccccc1Cl (stereo not given)	1.8	1.6	–	–	140	77	6.05
CC1=NC(C)=C(C(=O)OCCCN2C(=O)c3ccccc3S2(=O)=O)C(c2ccccc2C(F)(F)F)/C1=C(\O)OCC1CCCO1 (stereo not given)	3.7	0.8	–	–	–	–	–
CC1=NC(C)=C(C(=O)OCCN2C(=O)c3ccccc3S2(=O)=O)C(c2ccccc2Cl)/C1=C(\O)OCC1CCCO1 (stereo not given)	3.5	0.8	–	–	–	–	–
CC1=NC(C)=C(C(=O)OCCCN2C(=O)c3ccccc3S2(=O)=O)C(c2ccccc2C(F)(F)F)/C1=C(\O)OC(C)C (stereo not given)	2.7	1.1	–	–	–	–	–
COCCO/C(O)=C1\C(C)=NC(C)=C(C(=O)OCCN2C(=O)c3ccccc3S2(=O)=O)C1c1ccccc1C(F)(F)F (stereo not given)	1.4	2.1	–	–	–	–	–
CCO/C(O)=C1\C(C)=NC(C)=C(C(=O)OCCN2C(=O)c3ccccc3S2(=O)=O)C1c1ccccc1Cl (stereo not given)	10	0.3	–	–	–	–	–
CC1=NC(C)=C(C(=O)OCCN2C(=O)c3ccccc3S2(=O)=O)C(c2cccc(Cl)c2Cl)/C1=C(\O)OCC1CCCCO1 (stereo not given)	11.1	0.3	–	–	–	–	–
COCCO/C(O)=C1\C(C)=NC(C)=C(C(=O)OCCCN2C(=O)c3ccccc3S2(=O)=O)C1c1ccccc1C(F)(F)F (stereo not given)	1.4	2.1	–	–	21.8	16	18.3
COCCO/C(O)=C1\C(C)=NC(C)=C(C(=O)OCCCN2C(=O)c3ccccc3S2(=O)=O)C1c1cccc([N+](=O)[O-])c1 (stereo not given)	6.8	0.4	–	–	–	–	–
CC1=NC(C)=C(C(=O)OCCCN2C(=O)c3ccccc3S2(=O)=O)C(c2ccccc2Cl)/C1=C(\O)OCC1CCCO1 (stereo not given)	7.1	0.4	–	–	–	–	–
CC1=NC(C)=C(C(=O)OCCN2C(=O)c3ccccc3S2(=O)=O)C(c2ccccc2Cl)/C1=C(\O)OC(C)C (stereo not given)	3.1	0.9	–	–	–	–	–
CC1=NC(C)=C(C(=O)OCCN2C(=O)c3ccccc3S2(=O)=O)C(c2ccccc2[N+](=O)[O-])/C1=C(\O)OC(C)(C)C (stereo not given)	0.7	4.1	–	–	28.5	41	0.2
CC1=NC(C)=C(C(=O)OCCCN2C(=O)c3ccccc3S2(=O)=O)C(c2ccccc2Cl)/C1=C(\O)OCC1CCCCO1 (stereo not given)	7	0.4	–	–	–	–	–
CC1=NC(C)=C(C(=O)OCCCN2C(=O)c3ccccc3S2(=O)=O)C(c2ccccc2[N+](=O)[O-])/C1=C(\O)OCC1CCCO1 (stereo not given)	6.8	0.4	–	–	–	–	–
